Assay results reported in ChEMBL document CHEMBL3526041, “Absorption, metabolism and excretion of [(14)C]mirabegron (YM178), a potent and selective β(3)-adrenoceptor agonist, after oral administration to healthy male volunteers” (Drug Metab Dispos, 2012).
Values belong to the compound of their own block, whether it stands above or below them.

Experiments:
[1] = Drug recovery in healthy human urine treated with [14C]mirabegron at 160 mg, po as single dose measured up to 48 hrs; type: ADME, organism-based; parameters: dosed compound name [14C]Mirabegron; settings: in vivo
In short: (§1)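 Urine was collected at 0–6, 6–12, 12–24 and 24–48 h after a single oral 160 mg [14C]mirabegron dose in four men, with dichlorvos added. Samples underwent solid-phase extraction and radio-HPLC (C18, 40°C), with eluate fractions counted by scintillation. Each peak, as a percentage of eluted radioactivity, was converted to % of dose without recovery correction; mean ± S.D.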

[2] = test system: Plasma; test: Drug recovery in healthy human plasma treated with [14C]mirabegron at 160 mg, po as single dose measured at 4 hrs; type: ADME, organism-based; parameters: dosed compound name [14C]Mirabegron; settings: in vivo
In short: (§2)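 Plasma taken at 2, 4, 8 and 12 h from the four subjects was pooled at each time point, with dichlorvos added. Pools underwent solid-phase extraction, then HPLC with fractions counted by low-level liquid scintillation. Each peak is expressed as % of the radioactivity injected onto HPLC.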

[3] = test system: Plasma; test: Drug recovery in healthy human plasma treated with [14C]mirabegron at 160 mg, po as single dose measured at 12 hrs; type: ADME, organism-based; parameters: dosed compound name [14C]Mirabegron; settings: in vivo; in short: as §2
[4] = test system: Plasma; test: Drug recovery in healthy human plasma treated with [14C]mirabegron at 160 mg, po as single dose measured at 2 hrs; type: ADME, organism-based; parameters: dosed compound name [14C]Mirabegron; settings: in vivo; in short: as §2
[5] = test system: Plasma; test: Drug recovery in healthy human plasma treated with [14C]mirabegron at 160 mg, po as single dose measured at 8 hrs; type: ADME, organism-based; parameters: dosed compound name [14C]Mirabegron; settings: in vivo; in short: as §2
[6] = test system: Plasma; test: Drug recovery in healthy human plasma at 160 mg, po as single dose measured at 2 hrs; type: ADME, organism-based; parameters: dosed compound name [14C]Mirabegron; settings: in vivo; in short: as §2
[7] = AUC (infinity) in healthy human plasma at 160 mg, po as single dose; type: ADME, organism-based; parameters: dose 160 mg, route oral, time infinity, dosed compound name [14C]Mirabegron
In short: (§3)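 Four healthy men fasted overnight, then took one oral dose of 160 mg mirabegron containing 1.85 MBq [14C]mirabegron, dissolved in 20 mM sodium citrate pH 4.5. Blood was drawn into lithium heparin tubes from 0 to 168 h. Total radioactivity in whole blood and plasma was counted by liquid scintillation. Unchanged drug in plasma was measured by validated LC-MS/MS (1–500 ng/ml). Parameters were derived noncompartmentally; values are mean ± S.D., n=4.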

[8] = Absolute oral bioavailability in rat at 30 mg/kg; type: ADME, organism-based; parameters: dosed compound name [14C]Mirabegron; settings: in vivo
[9] = Terminal elimination phase half life in healthy human urine at 160 mg, po as single dose; type: ADME, organism-based; parameters: dosed compound name [14C]Mirabegron; settings: read-out: beta t1/2 (converted)
In short: (§4)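 Same single oral 160 mg [14C]mirabegron solution in four fasted healthy men. Urine was collected over 0–6, 6–12 and 12–24 h, then in 24-h intervals to 408 h. Radioactivity was measured by scintillation counting. Unchanged drug was measured by LC-MS/MS (2–1000 ng/ml). Half-life came from log-linear regression of the terminal phase, and renal clearance was also calculated.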

[10] = Cmax in healthy human plasma at 160 mg, po as single dose; type: ADME, organism-based; parameters: dose 160 mg, route oral, dosed compound name [14C]Mirabegron; in short: as §3
[11] = test system: Plasma; test: Drug recovery in healthy human plasma at 160 mg, po as single dose measured at 4 hrs; type: ADME, organism-based; parameters: dosed compound name [14C]Mirabegron; settings: in vivo; in short: as §2
[12] = Tmax in healthy human plasma at 160 mg, po as single dose; type: ADME, organism-based; parameters: dosed compound name [14C]Mirabegron; in short: as §3
[13] = Absolute oral bioavailability in dog at 0.25 mg/kg; type: ADME, organism-based, Canis lupus familiaris; parameters: dosed compound name [14C]Mirabegron; settings: in vivo
[14] = test system: Plasma; test: Drug recovery in healthy human plasma at 160 mg, po as single dose measured at 12 hrs; type: ADME, organism-based; parameters: dosed compound name [14C]Mirabegron; settings: in vivo; in short: as §2
[15] = Absolute oral bioavailability in dog at 1 mg/kg; type: ADME, organism-based, Canis lupus familiaris; parameters: dosed compound name [14C]Mirabegron; settings: in vivo
[16] = Terminal elimination phase half life in healthy human plasma at 160 mg, po as single dose; type: ADME, organism-based; parameters: dosed compound name [14C]Mirabegron; settings: read-out: beta t1/2 (converted); in short: as §3
[17] = Drug recovery in healthy human urine at 160 mg, po as single dose measured up to 48 hrs; type: ADME, organism-based; parameters: dosed compound name [14C]Mirabegron; settings: read-out: Compound recovery; in short: as §1
[18] = test system: Plasma; test: Drug recovery in healthy human plasma at 160 mg, po as single dose measured at 8 hrs; type: ADME, organism-based; parameters: dosed compound name [14C]Mirabegron; settings: in vivo; in short: as §2
[19] = Absolute oral bioavailability in dog at 0.5 mg/kg; type: ADME, organism-based, Canis lupus familiaris; parameters: dosed compound name [14C]Mirabegron; settings: in vivo
[20] = Renal clearance in healthy human plasma at 160 mg, po as single dose; type: ADME, organism-based, Kidney; parameters: dosed compound name [14C]Mirabegron; in short: as §4
[21] = Apparent volume of distribution during terminal phase in healthy human plasma at 160 mg, po as single dose; type: ADME, organism-based; parameters: dosed compound name [14C]Mirabegron; settings: read-out: Vz/F; in short: as §3
[22] = Drug recovery in healthy human urine at 160 mg, po as single dose measured up to 408 hrs; type: ADME, organism-based; parameters: dosed compound name [14C]Mirabegron; settings: read-out: Compound recovery
In short: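 One oral dose of 160 mg [14C]mirabegron (1.85 MBq) given as a solution to four healthy men. Urine and feces were collected to 408 h; feces were homogenized and combusted. Expired air was trapped in hyamine hydroxide at set times to 96 h. All samples were counted by liquid scintillation. Cumulative excretion is given as % of administered radioactivity, mean ± S.D., n=4.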

[23] = Absolute oral bioavailability in rat at 3 mg/kg; type: ADME, organism-based; parameters: dosed compound name [14C]Mirabegron; settings: in vivo
[24] = Apparent oral clearance in healthy human plasma at 160 mg, po as single dose; type: ADME, organism-based; parameters: dosed compound name [14C]Mirabegron; in short: as §3
[25] = Absolute oral bioavailability in rat at 10 mg/kg; type: ADME, organism-based; parameters: dosed compound name [14C]Mirabegron; settings: in vivo

Compound recovery [1]: 1.7%
Compound recovery [2]: 4.3%
Compound recovery [3]: 7.6%
Compound recovery [4]: 3.3%
Compound recovery [5]: 6.2%
SMILES: Cl.Nc1ccc(CCNC[C@H](O)c2ccccc2)cc1

Compound recovery [1]: 0.6%
Compound recovery [2]: 5.9%
Compound recovery [3]: Below limit of detection
Compound recovery [4]: 6.9%
Compound recovery [5]: 3.5%
SMILES: Nc1nc(CC(=O)Nc2ccc(CCN(C[C@H](O)c3ccccc3)O[C@@H]3O[C@H](C(=O)O)[C@@H](O)[C@H](O)[C@H]3O)cc2)cs1

Compound recovery [6]: 46.4%
AUC(0-inf) [7]: 2280 ng·h/mL
bioavailability [8]: 75.7%
half-life [9]: 3.04 days
Cmax [10]: 371 ng/mL
Compound recovery [11]: 30.9%
Tmax [12]: 1 h
bioavailability [13]: 41.8%
Compound recovery [14]: 31%
bioavailability [15]: 77.1%
half-life [16]: 2870 min
dose excreted at 48 h [17]: 18.4%
Compound recovery [18]: 28.6%
bioavailability [19]: 64.6%
CL renal [20]: 295 mL/min
Vd/F [21]: 4820 L
dose excreted at 408 h [22]: 25%
bioavailability [23]: 23%
CL/F [24]: 1180 mL/min
bioavailability [25]: 48.4%
SMILES: Nc1nc(CC(=O)Nc2ccc(CCNC[C@H](O)c3ccccc3)cc2)cs1 [MIRABEGRON]

Compound recovery [1]: 1.3%
Compound recovery [2]: 1.4%
Compound recovery [3]: Below limit of detection
Compound recovery [4]: 2.2%
Compound recovery [5]: Below limit of detection
SMILES: Nc1nc(CC(=O)Nc2ccc(CC(=O)O)cc2)cs1.O=C(O)C(F)(F)F
